Assay results published in paper PMC12811664 (Angewandte Chemie (International Ed. in English), 2025).
Positions count from the first letter of the chain named.

What was measured:
DC-SIGN ECD = molecular target: T1, DC-SIGN ECD (Homo sapiens, UniProt Q9NNX6); experiment: Plate-based horseradish peroxidase; assay type: biochemical
T1 sequence (Q9NNX6 64-404): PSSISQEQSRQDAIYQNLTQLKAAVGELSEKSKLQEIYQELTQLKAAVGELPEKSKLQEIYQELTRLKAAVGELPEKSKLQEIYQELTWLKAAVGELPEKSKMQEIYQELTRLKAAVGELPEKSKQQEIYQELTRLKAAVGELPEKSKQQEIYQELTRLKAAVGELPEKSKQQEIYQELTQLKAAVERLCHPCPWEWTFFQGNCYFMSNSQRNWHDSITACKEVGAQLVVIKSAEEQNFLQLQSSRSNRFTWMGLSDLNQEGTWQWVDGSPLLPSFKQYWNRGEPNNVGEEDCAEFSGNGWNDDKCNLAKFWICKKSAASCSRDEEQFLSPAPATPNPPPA
Summary of the method: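 Purified DC-SIGN extracellular domain immobilized on plates. Incubated overnight at 4 °C or room temperature with test compound at 0.5 mM for the screen, or at a concentration series for dose-response (overnight, RT, or varied incubation times). After washing, HRP added; it binds via its own glycans. Bound HRP read by peroxidase activity relative to DMSO control. Hit cutoff ≥50% change. EDTA, mannan and mannose used as controls. Mean of three biological replicates.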

DC-SIGN CRD = molecular target: T2, DC-SIGN CRD (Homo sapiens, UniProt Q9NNX6); experiment: Grating-coupled interferometry; assay type: binding; conditions: mannose-PEG3 sensor; for EC50: EC50, GCI binding response, overnight incubation at RT
T2 sequence (Q9NNX6 253-404): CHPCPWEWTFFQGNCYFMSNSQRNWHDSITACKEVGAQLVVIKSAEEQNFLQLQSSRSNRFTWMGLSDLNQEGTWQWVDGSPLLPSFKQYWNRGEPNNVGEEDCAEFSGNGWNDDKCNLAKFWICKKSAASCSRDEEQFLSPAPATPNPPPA

DC-SIGN ECD K373R = molecular target: T3, DC-SIGN ECD K373R (Homo sapiens, UniProt Q9NNX6, K373R); experiment: HRP binding assay with Lys mutant K373R; assay type: biochemical
T3 sequence (Q9NNX6 64-404 K373R): T1 sequence (Q9NNX6 64-404) with K310R

DC-SIGN ECD K295R = molecular target: T4, DC-SIGN ECD K295R (Homo sapiens, UniProt Q9NNX6, K295R); experiment: HRP binding assay with Lys mutant K295R; assay type: biochemical
T4 sequence (Q9NNX6 64-404 K295R): T1 sequence (Q9NNX6 64-404) with K232R

DC-SIGN ECD K340R = molecular target: T5, DC-SIGN ECD K340R (Homo sapiens, UniProt Q9NNX6, K340R); experiment: HRP binding assay with Lys mutant K340R; assay type: biochemical
T5 sequence (Q9NNX6 64-404 K340R): T1 sequence (Q9NNX6 64-404) with K277R

DC-SIGN CRD wild type = molecular target: T6, DC-SIGN CRD wild type (Homo sapiens, UniProt Q9NNX6); experiment: Dynamic light scattering of modified protein; conditions: protein-compound ratios up to 1:10
T6 sequence (Q9NNX6 253-404): T2 sequence (Q9NNX6 253-404)

DC-SIGN CRD M270F = molecular target: T7, DC-SIGN CRD M270F (Homo sapiens, UniProt Q9NNX6, M270F); experiment: Dynamic light scattering of modified protein, M270F mutant; conditions: secondary site blocked
T7 sequence (Q9NNX6 253-404 M270F): T2 sequence (Q9NNX6 253-404) with M18F

| time dependency of dose-response after varying incubation times, HRP assay (DC-SIGN ECD; reaction quenched at different time points) | EC50 (DC-SIGN CRD) [µM] | Hill slope (nH), GCI (DC-SIGN CRD) | activity (EC50) on mutant compared to the wild type, HRP assay (DC-SIGN ECD K373R) | activity (EC50) on mutant compared to the wild type, HRP assay (DC-SIGN ECD K295R) | activity (EC50) on mutant compared to the wild type, HRP assay (DC-SIGN ECD K340R) | change of protein hydrodynamic size upon modification (DLS) (DC-SIGN CRD wild type) | EC50 (DC-SIGN ECD) [µM] | change of protein hydrodynamic size upon modification (DLS) (DC-SIGN CRD M270F) | IC50 (DC-SIGN ECD) [µM] | screening outcome, activity change compared to the DMSO control (DC-SIGN ECD; 0.5 mM compound, overnight, cutoff ∼50% activity change) | Structure (SMILES) |
| --- | --- | --- | --- | --- | --- | --- | --- | --- | --- | --- | --- |
| clear time dependency | 100 | ≈ 1 | drastically reduced activity | EC50s similar to that of the wild type | EC50s similar to that of the wild type | no increase in size | – | – | – | – | COc1c(Nc2cc(C(F)(F)F)cc(C(F)(F)F)c2)c(=O)c1=O [Compound 33, 3-((3,5-bis(trifluoromethyl)phenyl)amino)-4-methoxycyclobut-3-ene-1,2-dione] |
| – | 200 | – | No change in EC50 | No change in EC50 | No change in EC50 | induces oligomerization | 30 | lack of oligomerization | – | – | O=C(ON1C(=O)CCC1=O)c1cc(C(F)(F)F)cc(C(F)(F)F)c1 [Compound 11, 2,5-dioxopyrrolidin-1-yl 3,5-bis(trifluoromethyl)benzoate] |
| – | – | – | – | – | – | – | – | – | 11400 | – | OC[C@H]1OC(O)[C@@H](O)[C@@H](O)[C@@H]1O (stereo partly shown) [mannose, reference compound] |
| – | – | – | – | – | – | – | – | – | – | potential inhibitor | O=Cc1cc2ccccc2cc1C=O [Compound 30, naphthalene‐2,3‐dicarbaldehyde] |
